Laboratory results as given in ChEMBL document CHEMBL4014347, “Targeting Mycolic Acid Transport by Indole-2-carboxamides for the Treatment of Mycobacterium abscessus Infections” (J Med Chem, 2017).
Converted amounts (≈) assume the structure as drawn.

Key:
[1] = system: Mycobacterium tuberculosis; test: Antibacterial activity against Mycobacterium tuberculosis by AlamarBlue assay; format: functional
[2] = system: Vero; test: Cytotoxicity against African green monkey Vero cells; format: cell-based; details: Chlorocebus sabaeus
[3] = Selectivity index, ratio of IC50 for African green monkey Vero cells to MIC=<90 for Mycobacterium tuberculosis; format: toxicity; details: read-out: Selectivity Index
[4] = system: Mycobacteroides abscessus; test: Antibacterial activity against non CF patient derived Mycobacterium abscessus subsp. abscessus isolate CIP104536 smooth variant after 3 to 5 days by two fold serial dilution method; format: functional
Outline: (§1)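 Broth microdilution in cation-adjusted Mueller−Hinton broth per CLSI; inoculum 5 × 10^6 CFU/mL of exponential-phase bacteria; two-fold serial dilutions, solvent-only wells as control; 30 °C for 3−5 days; MIC read visually and confirmed by absorbance at 560 nm; triplicate on three independent occasions.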

[5] = system: Mycobacteroides abscessus; test: Antibacterial activity against Mycobacterium abscessus CIP_OK4-10 harboring MAB_4508 g925c/A309P mutant after 3 to 5 days by two fold serial dilution method; format: functional; outline: as §1
[6] = system: Mycobacteroides abscessus; test: Antibacterial activity against Mycobacterium abscessus CIP_PIPD1 harboring MAB_4508 g925c/A309P mutant after 3 to 5 days by two fold serial dilution method; format: functional; outline: as §1
[7] = system: Mycobacteroides abscessus; test: Antibacterial activity against Mycobacterium abscessus CIP104536 after 3 to 5 days by two fold serial dilution method; format: functional
Outline: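 Broth microdilution per CLSI in cation-adjusted Mueller–Hinton broth; exponential-phase inoculum 5 × 10^6 CFU/mL; two-fold serial dilutions from highest concentration, solvent wells as control; 30 °C for 3−5 days; MIC read visually and confirmed by absorbance at 560 nm; triplicate on three independent occasions.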

[8] = Selectivity index, ratio of IC50 for African green monkey Vero cells to MIC for Mycobacterium abscessus CIP104536; format: toxicity; details: read-out: Selectivity Index
[9] = system: Mycobacterium tuberculosis; test: Inhibition of C-terminal His-tagged Mycobacterium tuberculosis Ag85C expressed in Escherichia coli C41 (DE3) at 2.5 to 50 uM after 1 hr by resorufin butyrate-based fluorescence assay
Outline: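 Purified Ag85C mycolyltransferase activity measured with the fluorescent probe resorufin butyrate; compounds tested at 2.5 to 50 μM.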

| SMILES | MIC=<90 [1] [µg/mL] | IC50 [2] [µg/mL] | selectivity ratio [3] | MIC [7] [µg/mL] | also measured |
| --- | --- | --- | --- | --- | --- |
| NNC(=O)c1ccncc1 [ISONIAZID] | 0.04 (≈ 0.292 µM) | > 256 | > 6400 | – | – |
| Cc1ccccc1CN1CCC(O)(c2ccc(Cl)c(C(F)(F)F)c2)CC1 | – | – | – | – | MIC [4]: 0.125 µg/mL (≈ 0.326 µM); MIC [5]: 8 µg/mL (≈ 20.8 µM); MIC [6]: 8 µg/mL (≈ 20.8 µM) |
| O=C(NC1CCCCCCC1)c1cc2c(C(F)(F)F)cc(C(F)(F)F)cc2[nH]1 | 0.0156 (≈ 0.0384 µM) | – | – | 0.5 (≈ 1.23 µM) | – |
| C[C@@H](NC(=O)c1cc2c(Cl)cc(Cl)cc2[nH]1)C1CCCCC1 | 2 (≈ 5.9 µM) | – | – | 0.5 (≈ 1.47 µM) | – |
| Cc1cc(C)c2[nH]c(C(=O)NC3CCCCCC3)cc2c1 | 0.0625 (≈ 0.22 µM) | – | – | 0.25 (≈ 0.879 µM) | – |
| Cc1cccc2[nH]c(C(=O)NC3CCCCCC3)cc12 | 0.0313 (≈ 0.116 µM) | – | – | 0.25 (≈ 0.925 µM) | – |
| O=C(NC1Cc2ccccc2C1)c1cc2c(Cl)cc(Cl)cc2[nH]1 | 0.25 (≈ 0.724 µM) | – | – | > 32 | – |
| O=C(NC12CC3CC(CC(C3)C1)C2)c1cc2c(Cl)cc(Cl)cc2[nH]1 | 0.0039 (≈ 0.0107 µM) | ≥ 32 | ≥ 8210 | > 32 | selectivity ratio [8]: ≥ 1 |
| Cc1cc(C)c2cc(CNC3CCCCCCC3)[nH]c2c1 | 0.125 (≈ 0.439 µM) | – | – | 0.5 (≈ 1.76 µM) | – |
| O=c1c2ccccc2[se]n1-c1ccccc1 | – | – | – | – | inhibition [9]: Dose-dependent effect |
| Cc1cc(C)c2cc(CNC(=O)C3CCCCCC3)[nH]c2c1 | 16 (≈ 53.6 µM) | – | – | > 32 | – |
| C[C@@H]1[C@@H](NC(=O)c2cc3c(Cl)cc(Cl)cc3[nH]2)C[C@H]2C[C@@H]1C2(C)C | 0.0078 (≈ 0.0214 µM) | 16 (≈ 43.8 µM) | 2050 | 128 (≈ 350 µM) | selectivity ratio [8]: 0.125 |
| CC1(C)C2CC[C@@]1(C)C(NC(=O)c1cc3c(Cl)cc(Cl)cc3[nH]1)C2 (stereo not given in full) | 0.0156 (≈ 0.0427 µM) | 8 (≈ 21.9 µM) | 513 | > 32 | selectivity ratio [8]: 0.25 |
| Cc1cc(C)c2cc(C(=O)NC34CC5CC(CC(C5)C3)C4)oc2c1 | 1 (≈ 3.09 µM) | – | – | 1 (≈ 3.09 µM) | – |
| O=C(NC1CCC2(CCCCC2)CC1)c1cc2c(Cl)cc(Cl)cc2[nH]1 | 0.001953 (≈ 0.00515 µM) | ≥ 64 | ≥ 32800 | > 32 | selectivity ratio [8]: ≥ 2 |
| Cc1cc(C)c2cc(C(=O)NC3CCCCCCC3)oc2c1 | 8 (≈ 26.7 µM) | – | – | 0.5 (≈ 1.67 µM) | – |
